Assay results from ChEMBL document CHEMBL1151234, “Chemistry of renieramycins. Part 5. Structure elucidation of renieramycin-type derivatives O, Q, R, and S from thai marine sponge Xestospongia species pretreated with potassium cyanide” (J Nat Prod, 2004).

Experiments:
[1] = test system: HCT-116; assay: Cytotoxicity against human HCT116 cells after 4 days; type: functional, cell-based; details: HCT-116, 96 h
Summary of the method: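 Single-cell suspension of HCT116 cells seeded at 2 × 10^3 cells/well onto serially diluted test compounds, cultured 4 days. Growth read with a cell counting kit. IC50 taken as the concentration giving 50% growth inhibition versus untreated control.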

[2] = test system: QG-56; assay: Cytotoxicity against human QG56 cells after 4 days; type: functional, cell-based; details: QG-56, 96 h

Structure (SMILES): C/C=C(/C)C(=O)OC[C@H]1c2c(c(OC(C)=O)c(C)c(OC)c2OC(C)=O)C[C@H]2[C@H]3C4=C(C[C@@H]([C@H](C#N)N12)N3C)C(=O)C(C)=C(OC)C4=O
- IC50 [1]: 0.0019 µM
- IC50 [2]: 0.0039 µM

Structure (SMILES): C/C=C(/C)C(=O)OC[C@H]1C2=C(C[C@H]3[C@H]4C5=C(C[C@@H]([C@H](C#N)N13)N4C)C(=O)C(C)=C(OC)C5=O)C(=O)C(C)=C(O)C2=O [RENIERAMYCIN S]
- IC50 [1]: 0.015 µM
- IC50 [2]: 0.026 µM

Structure (SMILES): C/C=C(/C)C(=O)OC[C@H]1c2c(c(OC(C)=O)c(C)c(OC)c2OC(C)=O)C[C@H]2[C@H]3c4c(c(OC(C)=O)c(C)c(OC)c4OC(C)=O)C[C@@H]([C@H](C#N)N12)N3C
- IC50 [1]: 0.003 µM
- IC50 [2]: 0.0079 µM

Structure (SMILES): C/C=C(/C)C(=O)OC[C@H]1C2=C(C[C@H]3[C@H]4c5c(O)c(OC)c(C)c(O)c5C(=O)[C@@H]([C@H](C#N)N13)N4C)C(=O)C(C)=C(OC)C2=O [RENIERAMYCIN Q]
- IC50 [1]: 0.059 µM
- IC50 [2]: 0.071 µM

Structure (SMILES): C/C=C(/C)C(=O)OC[C@H]1C2=C(C[C@H]3[C@H]4c5c(OC(C)=O)c(OC)c(C)c(OC(C)=O)c5[C@H](OC(C)=O)[C@@H]([C@H](C#N)N13)N4C)C(=O)C(C)=C(OC)C2=O
- IC50 [1]: 0.63 µM
- IC50 [2]: 1.6 µM

Structure (SMILES): C/C=C(/C)C(=O)OC[C@H]1C2=C(C[C@H]3[C@H]4C5=C(C(=O)C(C)=C(OC)C5=O)[C@H](OC(C)=O)[C@@H]([C@H](C#N)N13)N4C)C(=O)C(C)=C(OC)C2=O
- IC50 [1]: 0.12 µM
- IC50 [2]: 0.3 µM

Structure (SMILES): C/C=C(/C)C(=O)OC[C@H]1C2=C(C[C@H]3[C@H]4C5=C(C(=O)C(C)=C(OC)C5=O)[C@H](OC)[C@@H]([C@H](C#N)N13)N4C)C(=O)C(C)=C(OC)C2=O [RENIERAMYCIN R]
- IC50 [1]: 0.023 µM
- IC50 [2]: 0.029 µM
